In ChEMBL document CHEMBL4715736, “Identification of anticancer agents based on the thieno[2,3-b]pyridine and 1H-pyrazole molecular scaffolds” (2016):

What was measured:
Type in all cases: functional
A549 = assay: Growth inhibition of human A549/ATCC cells assessed as cell growth at 0.01 uM incubated for 48 hrs by sulforhodamine B assay relative to control; settings: read-out: Activity
Method in brief: (§1)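 NCI Developmental Therapeutics Program NCI60 panel. Compounds that were active in the 10 µM one-dose screen went on to dose–response testing. Growth at each concentration is expressed relative to untreated control (100%). GI50 (concentration giving 50% of maximal inhibition of proliferation) and TGI (concentration giving total growth inhibition) were derived from the curves.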

HCT-15 [1] = assay: Growth inhibition of human HCT-15 cells assessed as cell growth at 0.01 uM incubated for 48 hrs by sulforhodamine B assay relative to control; settings: read-out: Activity
M14 = assay: Growth inhibition of human M14 cells assessed as cell growth at 0.01 uM incubated for 48 hrs by sulforhodamine B assay relative to control; settings: read-out: Activity
OVCAR-3 = assay: Growth inhibition of human OVCAR-3 cells assessed as cell growth at 0.01 uM incubated for 48 hrs by sulforhodamine B assay relative to control; settings: read-out: Activity
OVCAR-8 = assay: Growth inhibition of human OVCAR-8 cells assessed as cell growth at 0.01 uM incubated for 48 hrs by sulforhodamine B assay relative to control; settings: read-out: Activity
786-0 [2] = assay: Growth inhibition of human 786-0 cells assessed as cell growth at 0.01 uM incubated for 48 hrs by sulforhodamine B assay relative to control; settings: read-out: Activity; method in brief: as §1
A498 = assay: Growth inhibition of human A498 cells assessed as cell growth at 0.01 uM incubated for 48 hrs by sulforhodamine B assay relative to control; settings: read-out: Activity; method in brief: as §1
DU-145 = assay: Growth inhibition of human DU-145 cells assessed as cell growth at 0.01 uM incubated for 48 hrs by sulforhodamine B assay relative to control; settings: read-out: Activity; method in brief: as §1
SR = assay: Growth inhibition of human SR cells assessed as cell growth at 0.1 uM incubated for 48 hrs by sulforhodamine B assay relative to control; settings: read-out: Activity
SF-539 [3] = assay: Growth inhibition of human SF-539 cells assessed as cell growth at 0.1 uM incubated for 48 hrs by sulforhodamine B assay relative to control; settings: read-out: Activity
SNB-19 = assay: Growth inhibition of human SNB-19 cells assessed as cell growth at 0.1 uM incubated for 48 hrs by sulforhodamine B assay relative to control; settings: read-out: Activity
786-0 [4] = assay: Growth inhibition of human 786-0 cells assessed as cell growth at 0.1 uM incubated for 48 hrs by sulforhodamine B assay relative to control; settings: read-out: Activity; method in brief: as §1
HOP-62 = assay: Growth inhibition of human HOP-62 cells assessed as cell growth at 1 uM incubated for 48 hrs by sulforhodamine B assay relative to control; settings: read-out: Activity
COLO 205 = assay: Growth inhibition of human COLO 205 cells assessed as cell growth at 1 uM incubated for 48 hrs by sulforhodamine B assay relative to control; settings: read-out: Activity; method in brief: as §1
SNB-75 = assay: Growth inhibition of human SNB-75 cells assessed as cell growth at 1 uM incubated for 48 hrs by sulforhodamine B assay relative to control; settings: read-out: Activity
SK-MEL-28 [5] = assay: Growth inhibition of human SK-MEL-28 cells assessed as cell growth at 1 uM incubated for 48 hrs by sulforhodamine B assay relative to control; settings: read-out: Activity
UACC-62 = assay: Growth inhibition of human UACC-62 cells assessed as cell growth at 1 uM incubated for 48 hrs by sulforhodamine B assay relative to control; settings: read-out: Activity
IGROV-1 [6] = assay: Growth inhibition of human IGROV-1 cells assessed as cell growth at 1 uM incubated for 48 hrs by sulforhodamine B assay relative to control; settings: read-out: Activity
T47D = assay: Growth inhibition of human T47D cells assessed as cell growth at 1 uM incubated for 48 hrs by sulforhodamine B assay relative to control; settings: read-out: Activity
NCI-H460 = assay: Growth inhibition of human NCI-H460 cells assessed as cell growth at 100 uM incubated for 48 hrs by sulforhodamine B assay relative to control; settings: read-out: Activity
SF-539 [7] = assay: Growth inhibition of human SF-539 cells assessed as cell growth at 100 uM incubated for 48 hrs by sulforhodamine B assay relative to control; settings: read-out: Activity
SK-MEL-28 [8] = assay: Growth inhibition of human SK-MEL-28 cells assessed as cell growth at 100 uM incubated for 48 hrs by sulforhodamine B assay relative to control; settings: read-out: Activity
UACC-257 = assay: Growth inhibition of human UACC-257 cells assessed as cell growth at 100 uM incubated for 48 hrs by sulforhodamine B assay relative to control; settings: read-out: Activity
SK-OV-3 = assay: Growth inhibition of human SK-OV-3 cells assessed as cell growth at 100 uM incubated for 48 hrs by sulforhodamine B assay relative to control; settings: read-out: Activity
MDA-MB-231 = assay: Growth inhibition of human MDA-MB-231 cells assessed as cell growth at 100 uM incubated for 48 hrs by sulforhodamine B assay relative to control; settings: read-out: Activity
CCRF-CEM = assay: Growth inhibition of human CCRF-CEM cells incubated for 48 hrs by sulforhodamine B assay; method in brief: as §1
NCI-H226 = assay: Growth inhibition of human NCI-H226 cells incubated for 48 hrs by sulforhodamine B assay
Method in brief: (§2)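 NCI60 panel at the NCI Developmental Therapeutics Program. Only compounds active in the 10 µM screen went to dose-response testing. GI50, the concentration giving 50% of maximal inhibition of proliferation, and TGI, the concentration giving total growth inhibition, were derived from the dose-response curves.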

NCI-H522 = assay: Growth inhibition of human NCI-H522 cells incubated for 48 hrs by sulforhodamine B assay; method in brief: as §2
HCT-116 = assay: Growth inhibition of human HCT-116 cells incubated for 48 hrs by sulforhodamine B assay; method in brief: as §2
HCT-15 [9] = assay: Growth inhibition of human HCT-15 cells incubated for 48 hrs by sulforhodamine B assay; method in brief: as §2
U-251 = assay: Growth inhibition of human U-251 cells incubated for 48 hrs by sulforhodamine B assay
Method in brief: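 NCI DTP 60-line human tumour panel. Dose-response curves were run only for ligands active in the initial 10 µM screen. GI50 (concentration giving 50% of maximal inhibition of proliferation) and TGI (concentration giving total growth inhibition) were derived from these curves.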

LOX IMVI = assay: Growth inhibition of human LOX IMVI cells incubated for 48 hrs by sulforhodamine B assay; method in brief: as §2
IGROV-1 [10] = assay: Growth inhibition of human IGROV-1 cells incubated for 48 hrs by sulforhodamine B assay; method in brief: as §2
786-0 [11] = assay: Growth inhibition of human 786-0 cells incubated for 48 hrs by sulforhodamine B assay; method in brief: as §1
[12] = read-out: LC50 (the source's name)

Q: Which results are given for COc1cccc(NC(=O)c2sc3nc4c(cc3c2N)CN(Cc2ccccc2)CC4)c1?
A: growth at 0.01 µM (A549): 96%; growth at 0.01 µM (HCT-15 [1]): 92%; growth at 0.01 µM (M14): 96%; growth at 0.01 µM (OVCAR-3): 107%; growth at 0.01 µM (OVCAR-8): 99%; growth at 0.01 µM (786-0 [2]): 90%; growth at 0.01 µM (A498): 94%; growth at 0.01 µM (DU-145): 105%; growth at 0.1 µM (SR): 99%; growth at 0.1 µM (SF-539 [3]): 92%; growth at 0.1 µM (SNB-19): 94%; growth at 0.1 µM (786-0 [4]): 93%; growth at 1 µM (HOP-62): 74%; growth at 1 µM (COLO 205): 92%; growth at 1 µM (SNB-75): 77%; growth at 1 µM (SK-MEL-28 [5]): 68%; growth at 1 µM (UACC-62): 58%; growth at 1 µM (IGROV-1 [6]): 90%; growth at 1 µM (T47D): 71%; growth at 100 µM (NCI-H460): -25%; growth at 100 µM (SF-539 [7]): -75%; growth at 100 µM (SK-MEL-28 [8]): -30%; growth at 100 µM (UACC-257): 21%; growth at 100 µM (SK-OV-3): -66%; growth at 100 µM (MDA-MB-231): -8%; GI50 (CCRF-CEM): 29.5 µM; LC50 (CCRF-CEM): > 100 µM; TGI (CCRF-CEM): > 100 µM; GI50 (NCI-H226): 6.03 µM; TGI (NCI-H226): 38.3 µM; CC50 (NCI-H226; [12]): > 100 µM; GI50 (NCI-H522): 15.1 µM; LC50 (NCI-H522): > 100 µM; TGI (NCI-H522): > 100 µM; GI50 (HCT-116): 1.74 µM; LC50 (concentration killing 50% of cells) (HCT-116): > 100 µM; TGI (HCT-116): > 100 µM; GI50 (HCT-15 [9]): 0.93 µM; LC50 (HCT-15 [9]): > 100 µM; TGI (HCT-15 [9]): > 100 µM; GI50 (U-251): 2.74 µM; LC50 (concentration killing 50% of cells) (U-251): 88.7 µM; TGI (U-251): 19.2 µM; GI50 (LOX IMVI): 4.09 µM; LC50 (LOX IMVI): > 100 µM; TGI (LOX IMVI): 43.5 µM; GI50 (IGROV-1 [10]): 18.5 µM; LC50 (IGROV-1 [10]): > 100 µM; TGI (IGROV-1 [10]): > 100 µM; GI50 (786-0 [11]): 3.61 µM; TGI (786-0 [11]): 20.8 µM; CC50 (786-0 [11]; [12]): > 100 µM
